Laboratory results reported in ChEMBL document CHEMBL1687745 (Antimicrob Agents Chemother, 2009).
In brackets after ≈: the same amount, converted by molar mass. Activity calls are given as the source filed them. The rule behind the calls is not given here.

Experiments:
Bacillus anthracis [1] = assay: Antimicrobial activity against Bacillus anthracis Sterne vegetative cells by broth microdilution method; assay type: functional
Bacillus anthracis [2] = assay: Antimicrobial activity against Bacillus anthracis Sterne spores by broth microdilution method; assay type: functional
Bacillus subtilis [3] = assay: Inhibition of RNA synthesis in Bacillus subtilis BD54 at 5 X MIC by [5-3H]uridine incorporation assay; assay type: functional
Method in brief: (§1)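 Precursors were [methyl-3H]thymidine (DNA), [5-3H]uridine (RNA), L-[4,5-3H]leucine (protein) and N-acetyl-D-[1-3H]glucosamine (cell wall). Samples taken over time, precipitated with equal volume of ice-cold 20% TCA, filtered on glass fibre, and counted. cpm plotted against time.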

Bacillus subtilis [4] = assay: Inhibition of protein synthesis in Bacillus subtilis BD54 at 5 X MIC by L-[4,5-3H]leucine incorporation assay; assay type: functional, organism-based; method in brief: as §1
Bacillus subtilis [5] = assay: Inhibition of cell wall synthesis in Bacillus subtilis BD54 at 5 X MIC by N-acetyl-D-[1-3H] glucosamine incorporation assay; assay type: functional; method in brief: as §1
Bacillus subtilis [6] = assay: Inhibition of DNA synthesis in Bacillus subtilis BD54 at 5 X MIC by [3H]thymidine incorporation assay; assay type: functional, organism-based; method in brief: as §1

SMILES | MIC (Bacillus anthracis [1]) | MIC (Bacillus anthracis [2]) | other results
N=C(N)c1ccc2[nH]c(/C=C/c3cc4ccc(C(=N)N)cc4o3)cc2c1 | > 17 mg/L | 8 mg/L (≈ 23.3 µM) | –
N=C(N)c1ccc2cc(/C=C/c3cc4ccc(C(=N)N)cc4o3)[nH]c2c1 | 4.2 mg/L (≈ 12.2 µM) | 2.1 mg/L (≈ 6.12 µM) | –
Nc1ccc(C2=Cc3ccc(N)cc3S2(=O)=O)cc1 | > 11 mg/L | > 11 mg/L | –
Cc1c(/C=C/c2oc3ccc(C(=N)N)cc3c2C)oc2cc(C(=N)N)ccc12 | > 18 mg/L | > 18 mg/L | –
N=C(N)c1ccc(-c2[nH]c3cc(C(=N)N)ccc3c2N)cc1 | > 15 mg/L | > 15 mg/L | –
C(=C\c1cc2cc(C3=NCCN3)ccc2[nH]1)/c1ccc(C2=NCCN2)cc1 | > 17 mg/L | > 17 mg/L | –
C(=C\c1cc2ccc(C3=NCCN3)cc2[nH]1)/c1ccc(Oc2ccc(C3=NCCN3)cc2)cc1 | 2.6 mg/L (≈ 5.81 µM) | 2.6 mg/L (≈ 5.81 µM) | –
N=C(N)c1ccc(-c2nc3cc(C(=N)N)ccc3[nH]2)cc1 | > 14 mg/L | > 14 mg/L | –
C(=C\c1nc2ccccc2[nH]1)/c1nc2ccccc2[nH]1 | > 10 mg/L | > 10 mg/L | –
N=C(N)c1ccc(/C=C/C=C/c2cc3cc(C(=N)N)ccc3o2)cc1 | 16.1 mg/L (≈ 48.7 µM) | 8.1 mg/L (≈ 24.5 µM) | –
N=C(N)c1ccc2oc(/C=C/C=C/C=C/c3cc4cc(C(=N)N)ccc4o3)cc2c1 | 9.4 mg/L (≈ 23.7 µM) | 2.3 mg/L (≈ 5.8 µM) | –
C(=C\c1cc2ccc(C3=NCCN3)cc2[nH]1)/c1ccc(C2=NCCN2)cc1 | > 17 mg/L | 8.6 mg/L (≈ 24.2 µM) | –
N=C(N)c1ccc2cc(/C=C/c3cc4ccc(C(=N)N)cc4o3)oc2c1 | 17 mg/L (≈ 49.4 µM) | 8.3 mg/L (≈ 24.1 µM) | –
c1cc(-c2cc3ccc(C4=NCCN4)cc3[nH]2)ccc1C1=NCCN1 | > 16 mg/L | > 16 mg/L | –
N=C(N)c1ccc(-c2cc3ccc(C(=N)N)cc3s2)cc1 | > 19 mg/L | > 19 mg/L | –
C(=C\c1cc2ccc(C3=NCCN3)cc2o1)/c1cc2ccc(C3=NCCN3)cc2[nH]1 | 19 mg/L (≈ 48 µM) | 4.7 mg/L (≈ 11.9 µM) | –
N=C(N)c1ccc2oc(CCc3cc4cc(C(=N)N)ccc4o3)cc2c1 | > 17 mg/L | > 17 mg/L | –
c1cc(-c2cc3ccc(C4=NCCN4)cc3s2)ccc1C1=NCCN1 | > 17 mg/L | > 17 mg/L | –
C(=C\c1cc2cc(C3=NCCN3)ccc2s1)/c1ccc(C2=NCCN2)cc1 | 17.8 mg/L (≈ 47.8 µM) | 17.8 mg/L (≈ 47.8 µM) | –
C(=C\c1cc2cc(C3=NCCN3)ccc2o1)/c1cc2cc(C3=NCCN3)ccc2[nH]1 | > 19 mg/L | 19 mg/L (≈ 48 µM) | –
N=C(N)c1ccc2oc(/C=C/c3cc4cc(C(=N)N)ccc4s3)cc2c1 | 17 mg/L (≈ 47.2 µM) | 8.7 mg/L (≈ 24.1 µM) | –

SMILES | MIC (Bacillus anthracis [1]) | MIC (Bacillus anthracis [2]) | other results
c1cc2cc(-c3cc4ccc(C5=NCCN5)cc4[nH]3)[nH]c2cc1C1=NCCN1 | 1.1 mg/L (≈ 2.99 µM) | 0.6 mg/L (≈ 1.63 µM) | –
N=C(N)Nc1ccc(-c2cc3cc(NC(=N)N)ccc3s2)cc1 | > 16 mg/L | 15.9 mg/L (≈ 49 µM) | –
N=C(N)c1ccc2cc(C(=N)N)[nH]c2c1 | > 11 mg/L | > 11 mg/L | –
N=C(N)c1ccc(-n2cc3cc(C(=N)N)ccc3n2)cc1 | > 14 mg/L | > 14 mg/L | –
N=C(N)c1ccc2[nH]c(/C=C/c3nc4cc(C(=N)N)ccc4[nH]3)nc2c1 | > 17 mg/L | > 17 mg/L | –
c1cc(-c2cc3cc(C4=NCCN4)ccc3s2)ccc1C1=NCCN1 | > 17 mg/L | > 17 mg/L | –
O=C(Nc1ccc(C2=NCCN2)cc1)c1cc2ccc(C3=NCCN3)cc2[nH]1 | 17.8 mg/L (≈ 47.8 µM) | 8.9 mg/L (≈ 23.9 µM) | –
N=C(N)c1ccc(-c2cc(-c3ccc(C(=N)N)cc3)on2)cc1 | > 15 mg/L | > 15 mg/L | –
C(=C\c1cc2ccc(C3=NCCN3)cc2o1)/c1cc2cc(C3=NCCN3)ccc2[nH]1 | > 19 mg/L | 19 mg/L (≈ 48 µM) | –
Cc1cc2nc(/C=C/c3nc4cc(C)c(C)cc4[nH]3)[nH]c2cc1C | > 13 mg/L | > 13 mg/L | –
C(=C\c1cc2ccc(C3=NCCN3)cc2o1)/c1cc2ccc(C3=NCCN3)cc2o1 | 19 mg/L (≈ 47.9 µM) | 19 mg/L (≈ 47.9 µM) | –
N=C(N)c1ccc(/C=C/c2cc3ccc(C(=N)N)cc3[nH]2)cc1 | 15 mg/L (≈ 49.4 µM) | 7.5 mg/L (≈ 24.7 µM) | –
C(=C\c1cc2cc(C3=NCCN3)ccc2o1)/c1ccc(C2=NCCN2)cc1 | 17.2 mg/L (≈ 48.3 µM) | 17.2 mg/L (≈ 48.3 µM) | –
C(/C=C/c1cc2cc(C3=NCCN3)ccc2o1)=C\c1cc2cc(C3=NCCN3)ccc2o1 | 19.8 mg/L (≈ 46.9 µM) | 9.9 mg/L (≈ 23.4 µM) | –
CO[C@H]1/C=C/O[C@@]2(C)Oc3c(C)c(O)c4c(O)c(c(/C=N/N5CCN(C)CC5)c(O)c4c3C2=O)NC(=O)/C(C)=C\C=C\[C@H](C)[C@H](O)[C@@H](C)[C@@H](O)[C@@H](C)[C@H](OC(C)=O)[C@@H]1C | – | – | inhibition (Bacillus subtilis [3]): Active; inhibition (Bacillus subtilis [4]): Active; inhibition (Bacillus subtilis [5]): Active; inhibition (Bacillus subtilis [6]): Active
N=C(N)c1ccc(NC(=O)c2cc3ccc(C(=N)N)cc3o2)cc1 | > 16 mg/L | > 16 mg/L | –
c1cc(-c2nc3cc(-c4nc5ccc(C6=NCCN6)cc5[nH]4)ccc3[nH]2)ccc1C1=NCCN1 | 22.3 mg/L (≈ 49.9 µM) | 1.4 mg/L (≈ 3.14 µM) | –
O=C(Nc1ccc(C2=NCCN2)cc1)c1cc2ccc(C3=NCCN3)cc2o1 | > 18 mg/L | > 18 mg/L | –
N=C(N)c1ccc(-c2cc3cc(C(=N)N)ccc3s2)cc1 | > 15 mg/L | > 15 mg/L | –
N=C(N)c1ccc2oc(/C=C/C=C/c3cc4cc(C(=N)N)ccc4o3)cc2c1 | 18 mg/L (≈ 48.6 µM) | 2.2 mg/L (≈ 5.94 µM) | –
N=C(N)c1ccc(/C=C/c2cc3cc(C(=N)N)ccc3[nH]2)cc1 | > 15 mg/L | 15 mg/L (≈ 49.4 µM) | –

SMILES | MIC (Bacillus anthracis [1]) | MIC (Bacillus anthracis [2]) | other results
Cc1cc(N)c2cc(NC(=O)Nc3ccc4nc(C)cc(N)c4c3)ccc2n1 [AMINOQUINURIDE] | 17.8 mg/L (≈ 47.8 µM) | 4.5 mg/L (≈ 12.1 µM) | –
N=C(N)c1ccc(Oc2ccc(-c3cc4ccc(C(=N)N)cc4[nH]3)cc2)cc1 | 4 mg/L (≈ 10.8 µM) | 4 mg/L (≈ 10.8 µM) | –
N=C(N)c1ccc(-c2[nH]c3cc(C(=N)N)ccc3c2-c2ccccc2)cc1 | 17 mg/L (≈ 48.1 µM) | 9 mg/L (≈ 25.5 µM) | –
N=C(N)N/N=C/c1ccc2cc(-c3ccc(/C=N/N=C(N)N)cc3)sc2c1 | 18 mg/L (≈ 47.6 µM) | 4.5 mg/L (≈ 11.9 µM) | –
Cc1c(/C=C/c2cc3cc(C(=N)N)ccc3o2)oc2cc(C(=N)N)ccc12 | > 17 mg/L | > 17 mg/L | –
N=C(N)c1ccc(-c2ccc(-c3ccc(C(=N)N)cc3)s2)cc1 | > 16 mg/L | 16 mg/L (≈ 49.9 µM) | –
C(/C=C/c1cc2cc(C3=NCCN3)ccc2o1)=C\c1ccc(C2=NCCN2)cc1 | 18.2 mg/L (≈ 47.6 µM) | 18.2 mg/L (≈ 47.6 µM) | –
C(=C\c1cc2cc(C3=NCCN3)ccc2o1)/c1cc2cc(C3=NCCN3)ccc2o1 | > 19 mg/L | > 19 mg/L | –
N/C(=N\O)c1ccc2oc(/C=C/c3cc4cc(/C(N)=N/O)ccc4o3)cc2c1 | > 23 mg/L | > 23 mg/L | –
C(=C\c1cc2ccc(C3=NCCN3)cc2[nH]1)/c1ccc2cc(C3=NCCN3)[nH]c2c1 | 18.7 mg/L (≈ 47.4 µM) | 9.3 mg/L (≈ 23.6 µM) | –
O=C(Nc1ccc(C2=NCCN2)cc1)c1cc2cc(C3=NCCN3)ccc2o1 | > 18 mg/L | 18 mg/L (≈ 48.2 µM) | –
N=C(N)c1ccc2oc(/C=C/c3cc4ccc(C(=N)N)cc4o3)cc2c1 | > 17 mg/L | > 17 mg/L | –
c1cc(-c2[nH]c3cc(C4=NCCN4)ccc3c2-c2cc3ccc(C4=NCCN4)cc3[nH]2)ccc1C1=NCCN1 | 24.9 mg/L (≈ 48.6 µM) | 24.9 mg/L (≈ 48.6 µM) | –
N=C(N)c1ccc2oc(CCc3cc4ccc(C(=N)N)cc4[nH]3)cc2c1 | 8.4 mg/L (≈ 24.3 µM) | 8.4 mg/L (≈ 24.3 µM) | –
OCCn1c(/C=C/c2nc3ccccc3[nH]2)nc2ccccc21 | > 12 mg/L | > 12 mg/L | –
N=C(N)c1ccc(-n2nc3ccc(C(=N)N)cc3n2)cc1 | > 14 mg/L | > 14 mg/L | –
O=C(N[C@H](CO)[C@H](O)c1ccc([N+](=O)[O-])cc1)C(Cl)Cl | – | – | inhibition (Bacillus subtilis [3]): Active; inhibition (Bacillus subtilis [4]): Active; inhibition (Bacillus subtilis [5]): Active; inhibition (Bacillus subtilis [6]): Active
N=C(N)c1ccc(/C=C/c2cc3cc(C(=N)N)ccc3o2)cc1 | > 15 mg/L | > 15 mg/L | –
CN[C@H](CC(C)C)C(=O)N[C@H]1C(=O)N[C@@H](CC(N)=O)C(=O)N[C@H]2C(=O)N[C@H]3C(=O)N[C@H](C(=O)N[C@H](C(=O)O)c4cc(O)cc(O)c4-c4cc3ccc4O)[C@H](O)c3ccc(c(Cl)c3)Oc3cc2cc(c3O[C@@H]2O[C@H](CO)[C@@H](O)[C@H](O)[C@H]2O[C@H]2C[C@](C)(N)[C@H](O)[C@H](C)O2)Oc2ccc(cc2Cl)[C@H]1O | – | – | inhibition (Bacillus subtilis [3]): Active; inhibition (Bacillus subtilis [4]): Active; inhibition (Bacillus subtilis [5]): Active; inhibition (Bacillus subtilis [6]): Active
